Activity calls are given as the source filed them. The rule behind the calls is not given here.

The test system of test [1] is HASMC. As to the kind of experiment: Antiinflammatory activity in HASMC cells assessed as effect on LPS/IFNgamma-induced TNFalpha gene expression at 2 uM […] and measured after 4 hrs by RT-qPCR analysis. In kind it is functional, cell-based. The conditions noted are these: Homo sapiens. The method in brief: (§1)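 HBE cells (passage 73–103) or immortalized hASM cells (2–3 donors, passage 27–35), serum-starved. Then 2 μM RGFP966 for 20 h, with LPS/IFNγ for the last 4 h. Total RNA isolated; RT-qPCR by 2−ΔΔCt, fold change versus LPS/IFNγ control. Mean ± SD of 3–5 independent experiments.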

In test [2] the test system is HBE. The test can be described thus: Antiinflammatory activity in HBE cells assessed as effect on LPS/IFNgamma-induced TNFalpha gene expression at 2 uM […] by RT-qPCR analysis. Type of test: functional, cell-based. To be noted: Homo sapiens. In short, it runs like this:
as §1

Test [3] relates to HASMC. The test can be described thus: Antiinflammatory activity in HASMC cells assessed as effect on LPS/IFNgamma-induced IL-10 gene expression at 2 uM […] by RT-qPCR analysis. The conditions noted are these: Homo sapiens. In kind it is functional, cell-based. In short, it runs like this: as §1
Test [4] has as its system HASMC. The test can be described thus: Antiinflammatory activity in HASMC cells assessed as effect on LPS/IFNgamma-induced IL-1beta gene expression at 2 uM […] by RT-qPCR analysis. The conditions noted are these: Homo sapiens. Type of test: functional, cell-based. In short, it runs like this: as §1
For test [5], the system named is Lung. As to the kind of experiment: Antiinflammatory activity in C57bl/6 mouse precision-cut lung slices assessed as upregulation of LPS/IFNgamma-induced Fizz1 gene expression at 1 to 10 uM preincubated for 20 hrs followed by LPS/IFNgamma stimulation and measured after 4 hrs by RT-qPCR analysis. To be noted: dose 1-10 µM, time 24.0 hrs. Type of test: functional, tissue-based. The method in brief: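 PCLS, 250 μm thick, cut from agarose-filled lungs of male C57bl/6 mice (24–28 g, 8–10 weeks). Three slices per well at 37 °C, 5% CO2. Slices received RGFP966 at 1 and 10 μM final for 20 h, with 10 ng/ml LPS and 10 ng/ml IFNγ stimulation. RNA isolated; RT-qPCR fold change versus LPS/IFNγ control by 2−ΔΔCt. Mean ± SD, n = 3–5.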

The subject of test [6] is RAW264.7. As to the kind of experiment: Antiinflammatory activity in LPS/IFNgamma-stimulated mouse RAW264.7 cells assessed as effect on HDAC1 mRNA expression preincubated for 20 hrs followed by LPS/IFNgamma stimulation and measured after 4 hrs by RT-qPCR analysis. Type of test: functional, cell-based. The conditions noted are these: time 24.0 hrs.
The test system of test [7] is RAW264.7. As to the kind of experiment: Antiinflammatory activity in LPS/IFNgamma-stimulated mouse RAW264.7 cells assessed as effect on HDAC2 mRNA expression preincubated for 20 hrs followed by LPS/IFNgamma stimulation and measured after 4 hrs by RT-qPCR analysis. To be noted: time 24.0 hrs. Type of test: functional, cell-based.
The test system of test [8] is RAW264.7. The test can be described thus: Antiinflammatory activity in LPS/IFNgamma-stimulated mouse RAW264.7 cells assessed as effect on HDAC3 mRNA expression preincubated for 20 hrs followed by LPS/IFNgamma stimulation and measured after 4 hrs by RT-qPCR analysis. Type of test: functional, cell-based. The conditions noted are these: time 24.0 hrs.
Test [9] deals with RAW264.7. As to the kind of experiment: Antiinflammatory activity in LPS/IFNgamma-stimulated mouse RAW264.7 cells assessed as reduction in HDAC1 expression preincubated for 20 hrs followed by LPS/IFNgamma stimulation and measured after 4 hrs by Western blot analysis. The conditions noted are these: time 24.0 hrs. Type of test: functional, cell-based. In short, it runs like this:
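RAW 264.7 cells were LPS/IFNγ-stimulated after inhibitor exposure, then lysed in Hepes/Triton buffer containing DTT, butyrate and protease inhibitors, freeze-thawed and cleared. Immunoblot with milk blocking and overnight primary antibody at 4 °C. Densitometry normalized to β-actin, LPS/IFNγ control set at 100%. Mean ± SD of 4 independent experiments.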

Test [10] relates to RAW264.7. The test can be described thus: Antiinflammatory activity in LPS/IFNgamma-stimulated mouse RAW264.7 cells assessed as effect on IkappaBalpha mRNA expression preincubated for 20 hrs followed by LPS/IFNgamma stimulation and measured after 4 hrs by RT-qPCR analysis. In kind it is functional, cell-based. To be noted: time 24.0 hrs.
Test [11] has as its system RAW264.7. The test can be described thus: Antiinflammatory activity in LPS/IFNgamma-stimulated mouse RAW264.7 cells assessed as effect on IkappaBalpha expression preincubated for 20 hrs followed by LPS/IFNgamma stimulation and measured after 4 hrs by Western blot analysis. Type of test: functional, cell-based. To be noted: time 24.0 hrs.
Test [12] has as its system Lung. As to the kind of experiment: Antiinflammatory activity in C57bl/6 mouse precision-cut lung slices assessed as effect on LPS/IFNgamma-induced HDAC3 gene expression at 1 to 10 uM preincubated for 20 hrs followed by LPS/IFNgamma stimulation and measured after 4 hrs by RT-qPCR analysis. In kind it is functional, tissue-based. The conditions noted are these: dose 1-10 µM, time 24.0 hrs.

Test [13] deals with Lung. The test can be described thus: Antiinflammatory activity in C57bl/6 mouse precision-cut lung slices assessed as effect on LPS/IFNgamma-induced HDAC3 expression at 1 to 10 uM preincubated for 20 hrs followed by LPS/IFNgamma stimulation and measured after 4 hrs by Western blot analysis. Type of test: functional, tissue-based. The conditions noted are these: dose 1-10 µM, time 24.0 hrs.

For test [14], the target named is T1, Histone deacetylase 3 (Mus musculus) (UniProt O88895).
T1 sequence (whole entry): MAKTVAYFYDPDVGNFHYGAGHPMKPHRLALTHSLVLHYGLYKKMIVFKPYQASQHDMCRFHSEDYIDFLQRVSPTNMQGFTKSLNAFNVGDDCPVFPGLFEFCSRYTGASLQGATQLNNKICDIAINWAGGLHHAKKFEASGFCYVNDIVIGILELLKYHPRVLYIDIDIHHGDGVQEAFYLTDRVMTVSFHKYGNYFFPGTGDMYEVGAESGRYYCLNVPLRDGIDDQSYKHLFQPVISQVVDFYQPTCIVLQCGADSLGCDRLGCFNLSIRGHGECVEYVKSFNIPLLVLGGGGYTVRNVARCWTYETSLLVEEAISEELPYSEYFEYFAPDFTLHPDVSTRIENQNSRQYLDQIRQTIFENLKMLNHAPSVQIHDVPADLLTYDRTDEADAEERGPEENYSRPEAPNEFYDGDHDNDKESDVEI
As to the kind of experiment: Effect on HDAC3 nuclear localization in LPS/IFNgamma-stimulated mouse RAW264.7 cells preincubated for 20 hrs followed by LPS/IFNgamma stimulation and measured after 1 hr by Hoechst staining based confocal laser scanning microscopy. Type of test: cell-based. The method in brief:
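RAW 264.7 cells at 20,000 cells/cm2 received 1 μM RGFP966 for 20 h, then 1 h LPS/IFNγ. Fixed in 4% formaldehyde, permeabilized with 0.25% Triton X-100, blocked with 5% BSA. Primary antibodies 2 h at 4 °C, AlexaFluor secondaries 1 h, Hoechst nuclear stain. Confocal imaging at 630×; 4 independent experiments.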

The target in test [15] is Histone deacetylase 2 (Mus musculus) (UniProt P70288). As to the kind of experiment: Effect on HDAC2 nuclear localization in LPS/IFNgamma-stimulated mouse RAW264.7 cells preincubated for 20 hrs followed by LPS/IFNgamma stimulation and measured after 1 hr by Western blot analysis. Type of test: cell-based. In short, it runs like this: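 RAW 264.7 cells treated for 20 h, then 1 h LPS/IFNγ, and fractionated into nuclear and cytosolic parts. Fractions immunoblotted, with PARP-1 and β-actin as internal controls. Densitometry with vehicle control set at 100%. Mean ± SD of 3–4 independent experiments.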
Chain of Histone deacetylase 2 (Mus musculus) (P70288 whole entry): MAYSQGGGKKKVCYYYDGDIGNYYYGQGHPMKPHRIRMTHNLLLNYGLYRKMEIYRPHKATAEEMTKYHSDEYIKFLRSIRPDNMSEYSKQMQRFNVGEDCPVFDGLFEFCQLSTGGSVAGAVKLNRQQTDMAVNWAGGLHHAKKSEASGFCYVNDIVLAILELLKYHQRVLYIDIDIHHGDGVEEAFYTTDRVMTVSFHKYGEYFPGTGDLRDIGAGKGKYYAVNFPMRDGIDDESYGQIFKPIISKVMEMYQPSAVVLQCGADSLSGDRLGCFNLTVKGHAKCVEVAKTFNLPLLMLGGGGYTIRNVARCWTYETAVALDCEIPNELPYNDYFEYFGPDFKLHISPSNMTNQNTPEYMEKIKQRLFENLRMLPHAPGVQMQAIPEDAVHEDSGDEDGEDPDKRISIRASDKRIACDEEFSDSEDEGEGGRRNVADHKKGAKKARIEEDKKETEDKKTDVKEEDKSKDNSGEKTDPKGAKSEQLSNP

The target of test [16] is T1, Histone deacetylase 3 (Mus musculus). As to the kind of experiment: Inhibition of HDAC3 in mouse RAW264.7 cells assessed as effect on LPS/IFNgamma-induced NF-kappaB p65 acetylation level preincubated for 20 hrs followed by LPS/IFNgamma stimulation and measured after 1 hr by Western blot analysis.

Consider `Nc1cc(F)ccc1NC(=O)/C=C/c1cnn(C/C=C/c2ccccc2)c1`, for which the result in test [1], in test [2], in test [3], in [4], in test [6] and in test [7] was inactive. Further, the result in test [8], in test [10], in test [11], in test [12], in test [13] and in test [14] was inactive. The result in test [15] was inactive. Besides, the outcome in test [5] and in test [9] was Active. Also, the inhibition entry in test [16] is “inactive”.

For the origin of these results see ChEMBL document CHEMBL5653624 (Biochem Pharmacol, 2016).
